Experimental findings from ChEMBL document CHEMBL3588772, “Synthesis, anti-mycobacterial activity and DNA sequence-selectivity of a library of biaryl-motifs containing polyamides” (Bioorg Med Chem, 2015) are described below.

Data set [1] can be described thus: Selectivity index, ratio of GIC50 for mouse RAW264.7 cells to MIC for Mycobacterium tuberculosis H37Rv. The note with it: read-out: Selectivity Index. It is filed as toxicity. The essentials: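 Cytotoxicity was measured in mouse macrophage RAW264.7 cells by resazurin viability readout. GIC50 was interpolated at 50% viability versus untreated control. SI = GIC50 divided by the M. tuberculosis MIC from the agar spot assay.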

In data set [2] the test system is Mycobacterium tuberculosis. In words: Antimycobacterial activity against Mycobacterium tuberculosis H37Rv after 7 days. The note with it: 168 h. Type of data set: functional. The essentials: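 HT-SPOTi agar growth inhibition in 96-well format. Serially diluted DMSO solutions were mixed into Middlebrook 7H10 agar (kept at 55 °C) with 0.05% glycerol and 10% OADC. Controls were DMSO-only wells and isoniazid. Each well received 2×10³ CFU of culture (pre-grown rolling at 2 rpm or standing, 37 °C). Plates ran 7 days at 37 °C. MIC = lowest concentration with no visible growth.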

A short description of data set [3]: Cytotoxicity against mouse RAW264.7 cells. It is filed as cell-based. The essentials:
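RAW264.7 mouse macrophages assessed by resazurin viability assay. GIC50 interpolated at 50% viability versus control.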

Data set [4] can be described thus: Binding affinity to 192 base-pair fragment HexB 5-TTATAA-3 (unknown origin) at 5 to 10 uM after 30 mins by DNaSeI footprinting assay. The method, boiled down: (§1)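 Radiolabelled HexB fragment in 10 mM Tris–HCl pH 7.5 with 0.1 mM EDTA, mixed with ligand in 10 mM Tris–HCl pH 7.5 with 10 mM NaCl. Equilibrated 30 min at room temperature, then DNase I in 20 mM NaCl, 2 mM MgCl₂, 2 mM MnCl₂ for 1 min. Heated 100 °C 3 min, resolved on 8% denaturing polyacrylamide gels, phosphorimaged. GA purine markers and no-ligand control lanes included.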

The test system of data set [5] is unidentified. In words: Binding affinity to 192 base-pair fragment HexB 5-TAATTA-3 (unknown origin) at 5 to 10 uM after 30 mins by DNaSeI footprinting assay. The essentials: as §1
Data set [6] can be described thus: Binding affinity to 192 base-pair fragment HexB (unknown origin) at 5 to 10 uM after 30 mins by DNaSeI footprinting assay. The method, boiled down:
as §1

A short description of data set [7]: Binding affinity to 192 base-pair fragment HexB 5-CAATTG-3 (unknown origin) at 5 to 10 uM after 30 mins by DNaSeI footprinting assay. The method, boiled down: as §1
A short description of data set [8]: Binding affinity to 192 base-pair fragment HexB (unknown origin) at 1 to 10 uM after 30 mins by DNaSeI footprinting assay. The method, boiled down:
as §1

A short description of data set [9]: Binding affinity to 5'-ACVHA-3' (V= A or G or C; H= C or T or A) (unknown origin) at 2 uM after 45 mins by ethidium bromide assay. The method, boiled down:
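Hairpin oligonucleotides from a 512-member five-bp library at 1 µM base pairs final with 4.4 µM ethidium bromide in 0.1 M Tris–HCl, 0.1 M NaCl, pH 8. Fluorescence read after 15 min at room temperature (ex 545, em 595 nm). Ligand added at 2 µM final (DMSO), read again after 45 min. Triplicates; % fluorescence reduction relative to no-drug and no-DNA controls.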

A short description of data set [10]: Binding affinity to 192 base-pair fragment HexB 5-ATTAAT-3 (unknown origin) at 1 to 10 uM after 30 mins by DNaSeI footprinting assay. The essentials:
as §1

For data set [11], the system named is unidentified. The data set is described as follows: Binding affinity to 192 base-pair fragment HexB 5-ACATAT-3 (unknown origin) at 1 to 10 uM after 30 mins by DNaSeI footprinting assay. The method, boiled down:
as §1

For data set [12], the system named is unidentified. The data set is described as follows: Binding affinity to 192 base-pair fragment HexB 5-AATATT-3 (unknown origin) at 1 to 10 uM after 30 mins by DNaSeI footprinting assay. The method, boiled down: as §1

Usually MIC stands for the least concentration at which growth counts as inhibited. Higher therefore signals a less susceptible organism. Usually GI50 stands for the concentration giving 50% growth inhibition. A high value points to less potent growth inhibition.

Values after ≈ are worked out from the molar mass of the structure shown. Active and inactive are the calls of the source. The rule behind the calls is not given here.

Consider `Cc1nc(-c2ccsc2)sc1C(=O)Nc1cc(C(=O)Nc2cc(C(=O)NCCCN(C)C)n(C)c2)n(C)c1`, for which the selectivity ratio in [1] was 0.25. Also, in [2], the MIC is 250 µg/mL (≈ 451 µM). Further, the GI50 in [3] was determined as 62.5 µg/mL (≈ 113 µM).
Consider `CC(=O)Nc1ccc(-c2csc(C(=O)Nc3cc(C(=O)Nc4cc(C(=O)NCCCN(C)C)n(C)c4)n(C)c3)c2)cc1`, for which, in data set [1], the selectivity ratio was determined as 1. In data set [2], this molecule returned an MIC of 62.5 µg/mL (≈ 106 µM). In data set [3], this molecule returned a GI50 of 62.5 µg/mL (≈ 106 µM).
Turning to `CC(=O)Nc1ccc(-c2ccc(C(=O)Nc3cc(C(=O)Nc4cc(C(=O)NCCCN(C)C)n(C)c4)n(C)c3)o2)cc1`, the selectivity ratio in [1] came to 2. For the same molecule, in [2], the MIC was 125 µg/mL (≈ 218 µM). Moreover, it took 250 µg/mL (≈ 436 µM) to inhibit growth in data set [3] by half (GI50).
As for `Cn1cc(NC(=O)c2cc(NC(=O)c3cc(NC=O)cn3C)cn2C)cc1C(=O)NCCC(=N)N` [STALLIMYCIN], the outcome (in data set [4]; in the data set with unidentified [5]; in [6]; in data set [7]; in [8]) was Active. In [1], the selectivity ratio was 2. This molecule also returned an MIC in data set [2] of 31.2 µg/mL (≈ 64.9 µM). In addition, it took 62.5 µg/mL (≈ 130 µM) to inhibit growth in data set [3] by half (GI50).
In the case of `Cc1nc(-c2cnn(C)c2)sc1C(=O)Nc1cc(C(=O)Nc2cc(C(=O)NCCCN(C)C)n(C)c2)n(C)c1`, the outcome (in data set [9]; in data set [10]; with unidentified [11]; in data set [6]; in the data set with unidentified [12]; in data set [8]) was Active. For the same molecule, in data set [1], the selectivity ratio is 8. Moreover, in data set [2], inhibition of growth (MIC) required 31.2 µg/mL (≈ 56.6 µM). In [3], this molecule came in with a GI50 of 250 µg/mL (≈ 453 µM).
Regarding `CO[C@H]1/C=C/O[C@@]2(C)Oc3c(C)c(O)c4c(O)c(c(/C=N/N5CCN(C)CC5)c(O)c4c3C2=O)NC(=O)/C(C)=C\C=C\[C@H](C)[C@H](O)[C@@H](C)[C@@H](O)[C@@H](C)[C@H](OC(C)=O)[C@@H]1C` [RIFAMPIN], the selectivity ratio in data set [1] came to 14000. In [2], the lowest concentration to inhibit growth (MIC) was 0.05 µg/mL (≈ 0.0608 µM). In addition, the GI50 in data set [3] turned out to be 700 µg/mL (≈ 851 µM).
For the molecule `CC(=O)Nc1ccc(-c2cc(C(=O)Nc3cc(C(=O)Nc4cc(C(=O)NCCCN(C)C)n(C)c4)n(C)c3)n(C)c2)cc1`, the selectivity ratio in data set [1] is 4. In [2], this molecule had an MIC of 125 µg/mL (≈ 213 µM). Moreover, in [3], the GI50 turned out to be 500 µg/mL (≈ 852 µM).
For the molecule `CC(=O)Nc1cccc(-c2ccc(C(=O)Nc3cc(C(=O)Nc4cc(C(=O)NCCCN(C)C)n(C)c4)n(C)c3)o2)c1`, in data set [1], the selectivity ratio was 4. The molecule further showed an MIC in data set [2] of 125 µg/mL (≈ 218 µM). Also, growth in data set [3] was halved (GI50) at 500 µg/mL (≈ 872 µM).
For `NNC(=O)c1ccncc1` [ISONIAZID] the same measures were 60000, 0.05 µg/mL (≈ 0.365 µM) and 3000 µg/mL (≈ 21900 µM).
